Measurements as given in ChEMBL document CHEMBL4177525, “Synthesis and evaluation of frentizole-based indolyl thiourea analogues as MAO/ABAD inhibitors for Alzheimer's disease treatment” (Bioorg Med Chem, 2017).
Calls of active or inactive are those of the source. The calls are words filed in the database; no cut-off is given here.

Assays:
[1] = biological target: T1, Amyloid beta-binding alcohol dehydrogenase (Homo sapiens, UniProt Q2L8D9); assay: Inhibition of ABAD (unknown origin) by spectrophotometric assay
[2] = biological target: T2, Amine oxidase [flavin-containing] A (Homo sapiens, UniProt P21397); assay: Inhibition of human purified MAO-A expressed in insect cell membranes assessed as reduction in conversion of kynuramine to 4-hydroxyquinoline by spectrophotometric assay
T2 sequence (P21397 whole entry): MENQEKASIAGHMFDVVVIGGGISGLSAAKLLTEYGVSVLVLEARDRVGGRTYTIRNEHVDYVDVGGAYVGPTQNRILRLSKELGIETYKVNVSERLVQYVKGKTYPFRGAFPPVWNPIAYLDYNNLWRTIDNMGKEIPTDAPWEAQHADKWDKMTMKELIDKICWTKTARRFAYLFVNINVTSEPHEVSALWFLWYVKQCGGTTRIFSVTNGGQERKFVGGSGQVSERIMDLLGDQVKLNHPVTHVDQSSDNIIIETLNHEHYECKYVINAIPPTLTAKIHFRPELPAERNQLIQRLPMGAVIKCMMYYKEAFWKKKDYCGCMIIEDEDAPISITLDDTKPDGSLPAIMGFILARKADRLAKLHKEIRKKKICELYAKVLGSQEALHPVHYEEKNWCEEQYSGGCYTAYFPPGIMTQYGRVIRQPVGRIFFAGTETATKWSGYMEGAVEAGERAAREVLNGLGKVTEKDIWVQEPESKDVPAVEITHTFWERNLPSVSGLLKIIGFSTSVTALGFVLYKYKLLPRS

[3] = biological target: T2, Amine oxidase [flavin-containing] A; assay: Inhibition of human membrane bound MAO-A expressed in insect cell membranes assessed as reduction in conversion of kynuramine to 4-hydroxyquinoline by spectrophotometric assay; conditions: read-out: IC50
Procedure, shortened: (§1)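 Human MAO-A or MAO-B expressed in insect cell membranes, diluted 1/4000 (A) or 1/2000 (B). Kynuramine at 2×KM: 60 µM for MAO-A, 30 µM for MAO-B. Assay in 50 mM potassium phosphate pH 7.5, 30°C, 1% DMSO, absorbance at 314 nm. Inhibitor varied over 4 orders of magnitude, up to 100 µM. Linear rates from 8-10 assays fitted by 3-parameter regression with bottom fixed at zero; IC50 ± SE of estimate.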

[4] = biological target: T3, Amine oxidase [flavin-containing] B (Homo sapiens, UniProt P27338); assay: Inhibition of human membrane bound MAO-B expressed in insect cell membranes assessed as reduction in conversion of kynuramine to 4-hydroxyquinoline by spectrophotometric assay; conditions: read-out: IC50
T3 sequence (P27338 whole entry): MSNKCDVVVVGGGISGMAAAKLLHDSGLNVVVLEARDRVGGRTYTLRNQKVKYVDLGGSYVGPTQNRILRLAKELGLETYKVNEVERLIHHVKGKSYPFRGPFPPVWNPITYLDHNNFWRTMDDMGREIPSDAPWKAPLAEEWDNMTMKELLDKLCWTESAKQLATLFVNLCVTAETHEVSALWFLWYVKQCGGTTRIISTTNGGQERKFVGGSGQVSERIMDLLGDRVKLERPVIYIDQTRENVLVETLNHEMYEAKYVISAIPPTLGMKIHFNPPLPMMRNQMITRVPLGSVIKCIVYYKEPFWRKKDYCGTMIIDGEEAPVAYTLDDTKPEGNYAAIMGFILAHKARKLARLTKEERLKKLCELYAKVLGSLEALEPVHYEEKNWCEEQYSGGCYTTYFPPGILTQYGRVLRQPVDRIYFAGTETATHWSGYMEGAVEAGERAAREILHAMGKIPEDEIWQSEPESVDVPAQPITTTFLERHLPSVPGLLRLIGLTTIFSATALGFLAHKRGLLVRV
Procedure, shortened: as §1

[5] = biological target: T1, Amyloid beta-binding alcohol dehydrogenase; assay: Inhibition of ABAD (unknown origin) assessed as residual activity at 100 uM using acetoacetyl-CoA in presence of NADH by spectrophotometric assay relative to control
Procedure, shortened: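 Recombinant ABAD at 0.5 µg/mL with NADH 250 µM and acetoacetyl-CoA 120 µM; compound at 100 µM in 1% DMSO, controls with matching DMSO. Buffer 10 mM HEPES, 0.5% gelatin, pH 7.4 at 37°C. NADH consumption read as falling absorbance at 340 nm; reported as % remaining activity ± SEM from two biological repeats, each with three technical repeats.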

[6] = biological target: T4, peroxidase (horseradish peroxidase) (Raphanus sativus, UniProt K7N5L9); assay: Inhibition of horse radish peroxidase assessed as residual activity at 5 uM by amplex red dye based fluorescence assay; conditions: horseradish peroxidase (isolated enzyme), probe Amplex Red, read-out: Activity
T4 sequence (K7N5L9 whole entry): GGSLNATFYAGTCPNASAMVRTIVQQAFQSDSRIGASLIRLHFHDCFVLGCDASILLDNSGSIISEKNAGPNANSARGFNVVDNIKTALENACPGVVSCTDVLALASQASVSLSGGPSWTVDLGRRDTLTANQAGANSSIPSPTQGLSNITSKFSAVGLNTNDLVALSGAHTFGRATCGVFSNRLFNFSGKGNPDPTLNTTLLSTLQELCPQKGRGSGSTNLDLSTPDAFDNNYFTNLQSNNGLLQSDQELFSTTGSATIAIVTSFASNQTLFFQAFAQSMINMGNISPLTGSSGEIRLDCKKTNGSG
Procedure, shortened: (§2)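 HRP (0.02 U/mL) given H2O2 20 µM directly as substrate plus Ampliflu Red 20 µM in 50 mM potassium phosphate pH 7.4. Compound at 50 or 5 µM, 1% DMSO; controls DMSO only. Resorufin fluorescence read at ex 535/em 595 nm, 30°C, as remaining HRP activity.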

[7] = biological target: T4, peroxidase (horseradish peroxidase); assay: Inhibition of horse radish peroxidase assessed as residual activity at 50 uM by amplex red dye based fluorescence assay; conditions: horseradish peroxidase (isolated enzyme), probe Amplex Red, read-out: Activity
Procedure, shortened: as §2

Peroxidase = Peroxidase (Raphanus sativus, UniProt K7N5L9); assay: Inhibition of horse radish peroxidase assessed as residual activity by amplex red dye based fluorescence assay
Peroxidase, sequence (K7N5L9 whole entry): as above
Procedure, shortened: as §2

[8] = Solubility of the compound at 100 uM; assay type: physicochemical
Procedure, shortened: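 Compounds checked for solubility in assay buffer at 100 µM.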

[9] = Cytotoxicity against CHOK1 cells assessed as reduction in cell viability after 24 hrs by MTT assay; assay type: cell-based, Cricetulus griseus; conditions: chinese hamster, CHO-K1 cells; read-out: LC50
Procedure, shortened: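 CHO-K1 cells grown as ECACC recommends, seeded 8000 per well; compounds from DMSO stocks diluted in F-12 with 10% FBS and 1% pen/strep (final DMSO at most 0.5%), exposed 24 h. Medium then replaced with 10 µM MTT for about 3 h, formazan dissolved in DMSO, absorbance read at 570 nm (650 nm reference). LC50 from control-subtracted triplicates by four-parameter regression; mean ± SEM of 3 independent runs.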

[10] = Lipophilicity of the compound assessed as capacity factor at pH 3.5 by HPLC analysis; assay type: physicochemical; conditions: buffer
Procedure, shortened: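 Capacity factor k from gradient HPLC on reversed-phase C18 in acid polar organic mode, pH ~3.5.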

[11] = Quenching activity of the compound assessed as reduction in resorufin fluorescence; assay type: functional
Procedure, shortened: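 Resorufin at 1 µM and 10 µM measured for fluorescence in the presence of compound at 50 µM.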

SMILES | IC50 [1] [nM] | IC50 [2] | IC50 [3] [µM] | IC50 [4] [µM] | Activity [5] [%] | activity at 5 µM [6] [%] | activity at 50 µM [7] [%] | IC50 (Peroxidase) [nM] | solubility [8] | CC50 at 24 h [9] [µM] | K [10] | Activity [11]
O=C(C(c1ccccc1)n1cnc2[nH]ncc2c1=S)N1CCCCCC1 (configuration not stated) | 92 |  |  |  |  |  |  |  |  |  |  | 
Oc1c(Cl)cc(NC(=S)Nc2ccc3[nH]ccc3c2)cc1Cl |  | Not Active | > 100 | 17 | 39 | 48.6 | 23.9 | 1060 | Soluble | 523 | 3.975 | inactive
